Activity calls are given as the source filed them. The calls are words filed in the database; no cut-off is given here.
Tests used:
[1] = test system: Woodchuck hepatitis virus; assay: Antiviral activity against Woodchuck hepatitis virus infected in woodchuck assessed as absent of lesion in portal hepatitis at 15 mg/kg, po qd for 48 weeks measured on 60th week; type: functional, organism-based; design: dose 15 mg/kg
In short: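 Chronic WHV-carrier adult woodchucks (inoculated at 3 days of age), 5 per group, dosed orally once daily for 48 weeks by dose syringe, drug in saline suspended in semisynthetic liquid diet; placebo is diet alone. Ultrasound-guided needle liver biopsies under ketamine/xylazine, formalin-fixed, H&E stained; portal and lobular hepatitis graded 0 (absent) to 4 (most severe).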

[2] = test system: Woodchuck hepatitis virus; assay: Antiviral activity against Woodchuck hepatitis virus infected in woodchuck assessed as reduction of viral RNA level per ug of total cell DNA at 15 mg/kg, po qd measured on 36th week on 48 weeks study (reference value: 33 +/- 21 pg); type: functional
In short: (§1)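 Chronic WHV-carrier woodchucks, 5 per group, 15 mg/kg/day oral once daily for 48 weeks in liquid diet. Needle liver biopsies were snap-frozen in liquid nitrogen and stored at −70°C. Hepatic WHV DNA replicative intermediates were quantified by Southern blot (pg/μg total cell DNA) and WHV RNA by Northern blot; group means ± SD were compared with pretreatment and placebo.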

[3] = test system: Woodchuck hepatitis virus; assay: Antiviral activity against Woodchuck hepatitis virus infected in woodchuck assessed as reduction of viral RNA level per ug of total cell DNA at 15 mg/kg, po qd measured on 12th week on 48 weeks study (reference value: 46 +/- 25 pg); type: functional; in short: as §1
[4] = test system: Woodchuck hepatitis virus; assay: Antiviral activity against Woodchuck hepatitis virus infected in woodchuck assessed as reduction of viral DNA replicative intermediate level per ug of total cell DNA at 15 mg/kg, po qd for 48 weeks measured on 60th week (reference value: 979 pg); type: functional; in short: as §1
[5] = test system: Woodchuck hepatitis virus; assay: Antiviral activity against Woodchuck hepatitis virus infected in woodchuck assessed as frequency of hepatocytes expressing viral antigen at 15 mg/kg, po qd measured on 36th week on 48 weeks study; type: functional, Hepatocyte
In short: (§2)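 Chronic WHV-carrier woodchucks, 5 per group, given 15 mg/kg/day orally once daily for 48 weeks in liquid diet; placebo is diet alone. Liver biopsies at pretreatment, weeks 12, 36, 48 and 12 weeks after withdrawal. Cytoplasmic WHsAg staining scored 0–4: 1 ≤1%, 2 ≤2%, 3 ≤5%, 4 ≥10% of hepatocytes.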

Marmota monax [6] = assay: Toxicity in Woodchuck hepatitis virus infected woodchuck assessed as change in body weight at 15 mg/kg, po qd for 48 weeks measured up to 60 weeks; type: organism-based; design: dose 15 mg/kg, route oral; details: in vivo
In short: (§3)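 Chronic WHV-carrier woodchucks, 5 per group, were dosed orally once daily in liquid diet for 48 weeks, with a placebo diet-only group. Body weights were monitored. Complete blood counts were taken 2 weeks pretreatment, at weeks 12, 36 and 48 of treatment, and 12 weeks after withdrawal. Values were compared with placebo controls.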

[7] = test system: Woodchuck hepatitis virus; assay: Antiviral activity against Woodchuck hepatitis virus infected in woodchuck assessed as absent of lesion in portal hepatitis at 15 mg/kg, po qd for 48 weeks; type: functional, organism-based; design: dose 15 mg/kg
In short: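 Adult chronic WHV-carrier woodchucks (neonatally inoculated), 5 per group, given drug once daily by dose syringe in semisynthetic liquid diet, for 48 weeks; placebo got diet alone. Ultrasound-guided needle liver biopsies under ketamine/xylazine anesthesia at pretreatment, weeks 12, 36, 48 and 12 weeks post-withdrawal. Biopsies were formalin-fixed, paraffin-embedded and H&E stained. Portal and lobular hepatitis were graded 0 (absent) to 4 (most severe).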

Marmota monax [8] = assay: Toxicity in Woodchuck hepatitis virus infected woodchuck assessed as increase of liver sorbitol dehydrogenase activity at 15 mg/kg, po qd measured on 4 to 24 weeks on 48 week study; type: organism-based; design: dose 15 mg/kg, route oral; details: in vivo
In short: (§4)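 Woodchucks chronically infected with WHV, 5 per group, received oral drug once daily in liquid diet for 48 weeks; placebo got diet only. Serum chemistry (GGT, ALP, ALT, AST, SDH, among others) was run 2 weeks pretreatment, at week 0, every other week to week 12, then monthly to week 48. Sampling continued at 2, 4, 6, 8 and 12 weeks post-treatment.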

[9] = test system: Woodchuck hepatitis virus; assay: Antiviral activity against Woodchuck hepatitis virus infected in woodchuck assessed as frequency of hepatocytes expressing viral antigen at 15 mg/kg, po qd for 48 weeks measured on 60th week; type: functional, Hepatocyte; in short: as §2
[10] = test system: Woodchuck hepatitis virus; assay: Antiviral activity against Woodchuck hepatitis virus infected in woodchuck assessed as reduction of viral RNA level per ug of total cell DNA at 15 mg/kg, po qd for 48 weeks measured on 60th week (reference value: 27 pg); type: functional; in short: as §1
[11] = test system: Woodchuck hepatitis virus; assay: Antiviral activity against Woodchuck hepatitis virus infected in woodchuck assessed as reduction of viral antigen positive hepatocytes at 15 mg/kg, po qd for 48 weeks study (reference value: 35 +/- 27 %); type: functional, Hepatocyte; design: scale not given: the % may be the effect or the level left
In short: (§5)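 Chronic WHV-carrier woodchucks, 5 per group, 15 mg/kg/day oral once daily for 48 weeks in liquid diet. Liver biopsies were taken at pretreatment, weeks 12, 36, 48 and week 60. Percentage of hepatocytes positive for WHcAg was given as group mean ± SD and compared with pretreatment and placebo.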

[12] = test system: Woodchuck hepatitis virus; assay: Antiviral activity against Woodchuck hepatitis virus infected in woodchuck assessed as reduction of viral antigen positive hepatocytes at 15 mg/kg, po qd measured on 36th week on 48 weeks study (reference value: 41 +/- 25 %); type: functional, Hepatocyte; design: scale not given: the % may be the effect or the level left; in short: as §5
[13] = test system: Woodchuck hepatitis virus; assay: Antiviral activity against Woodchuck hepatitis virus infected in woodchuck assessed as reduction of viral DNA replicative intermediate level per ug of total cell DNA at 15 mg/kg, po qd measured on 12th week on 48 weeks study (reference value: 1495 +/- 890 pg); type: functional; in short: as §1
[14] = test system: Woodchuck hepatitis virus; assay: Antiviral activity against Woodchuck hepatitis virus infected in woodchuck assessed as reduction of viral RNA level per ug of total cell DNA at 15 mg/kg, po qd for 48 weeks (reference value: 34 +/- 20 pg); type: functional; in short: as §1
[15] = test system: Woodchuck hepatitis virus; assay: Antiviral activity against Woodchuck hepatitis virus infected in woodchuck assessed as reduction of viral DNA replicative intermediate level per ug of total cell DNA at 15 mg/kg, po qd measured on 36th week on 48 weeks study (reference value: 1132 +/- 738 pg); type: functional; in short: as §1
[16] = test system: Woodchuck hepatitis virus; assay: Antiviral activity against Woodchuck hepatitis virus infected in woodchuck assessed as reduction of viral antigen level in serum at 15 mg/kg, po qd measured on 36th week on 48 weeks study (reference value: 3.8 +/- 1.3 log10 ng/ml); type: functional
[17] = test system: Woodchuck hepatitis virus; assay: Antiviral activity against Woodchuck hepatitis virus infected in woodchuck assessed as reduction of viral antigen level in serum at 15 mg/kg, po qd measured on 12th week on 48 weeks study (reference value: 4.3 +/- 1.5 log10 ng/ml); type: functional
[18] = test system: Woodchuck hepatitis virus; assay: Antiviral activity against Woodchuck hepatitis virus infected in woodchuck assessed as frequency of hepatocytes expressing viral antigen at 15 mg/kg, po qd for 48 weeks; type: functional, Hepatocyte; in short: as §2
Marmota monax [19] = assay: Toxicity in Woodchuck hepatitis virus infected woodchuck assessed as effect on hematological parameters at 15 mg/kg, po qd for 48 weeks measured up to 60 weeks; type: organism-based; design: dose 15 mg/kg, route oral; details: in vivo; in short: as §3
Marmota monax [20] = assay: Toxicity in Woodchuck hepatitis virus infected woodchuck assessed as increase of liver alanine aminotransferase activity at 15 mg/kg, po qd for 48 weeks; type: organism-based; design: dose 15 mg/kg, route oral; details: in vivo, 8064 h; in short: as §4
[21] = test system: Woodchuck hepatitis virus; assay: Antiviral activity against Woodchuck hepatitis virus infected in woodchuck assessed as reduction of viral antigen positive hepatocytes at 15 mg/kg, po qd measured on 12th week on 48 weeks study (reference value: 55 +/- 32 %); type: functional, Hepatocyte; design: scale not given: the % may be the effect or the level left; in short: as §5

Structure (SMILES) | Activity [1] | Activity [2] [pg] | Activity [3] [pg] | Activity [4] [pg] | Activity [5] [%] | Activity (Marmota monax [6]) | Activity [7] | Activity (Marmota monax [8]) | Activity [9] [%] | Activity [10] [pg] | Activity [11] [%] | Activity [12] [%] | Activity [13] [pg] | Activity [14] [pg] | Activity [15] [pg] | Activity [16] [log10ng/ml] | Activity [17] [log10ng/ml] | Activity [18] [%] | Activity (Marmota monax [19]) | Activity (Marmota monax [20]) | other results
CC(C)OC(=O)OCOP(=O)(CO[C@H](C)Cn1cnc2c(N)ncnc21)OCOC(=O)OC(C)C.O=C(O)/C=C/C(=O)O [TENOFOVIR DISOPROXIL FUMARATE] | Active | 25 | 30 | 1374 | 1 | Non-toxic | Active | Toxic | 2 | 34 | 26 | 20 | 870 | 31 | 443 | 2.9 | 3.4 | 1 | Non-toxic | Toxic | Activity [21]: 30%
CC(C)(C)C(=O)OCOP(=O)(COCCn1cnc2c(N)ncnc21)OCOC(=O)C(C)(C)C [ADEFOVIR DIPIVOXIL] | Active | 34 | 33 | 1147 | 5 | Non-toxic | Active | Toxic | 1 | 46 | 13 | 45 | 330 | 24 | 324 | 4.8 | 4.3 | 2 | Non-toxic | Toxic | Activity [21]: 21%
